Published values from different studies.
Target: Aurora kinase A (AURKA, Homo sapiens, UniProt O14965)
Sequence (O14965 1-403, as in one of the studies): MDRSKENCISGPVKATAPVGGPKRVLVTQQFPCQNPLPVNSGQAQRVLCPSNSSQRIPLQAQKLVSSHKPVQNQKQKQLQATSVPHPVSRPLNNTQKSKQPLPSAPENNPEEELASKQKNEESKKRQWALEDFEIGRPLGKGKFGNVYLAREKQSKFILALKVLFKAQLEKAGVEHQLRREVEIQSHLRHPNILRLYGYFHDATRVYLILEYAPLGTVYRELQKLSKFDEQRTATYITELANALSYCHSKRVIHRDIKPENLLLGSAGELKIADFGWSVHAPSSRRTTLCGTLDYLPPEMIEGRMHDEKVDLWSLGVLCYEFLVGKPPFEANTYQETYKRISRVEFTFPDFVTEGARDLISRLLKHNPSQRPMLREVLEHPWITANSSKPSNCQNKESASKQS

Compound	test	setting	remaining binding [%]
CN(c1nccc(-c2cnn3ncccc23)n1)C1CC1	binding	1 µM	84
C=CC(=O)N1CCC(C(=O)NCC(=O)N2CCN(c3nc(-c4cnc(N)nc4C(F)F)nc(N4CCOCC4)n3)CC2)CC1	binding, competition with immobilised ligand	1 µM	96
CCC(=O)N[C@H]1CC[C@@H](C(=O)N(C)c2ccc(-c3nc4ccccc4o3)cc2)C1	cell-free assay, competition with immobilised ligand	1 µM	43
N#Cc1ccccc1CSc1nnc2c(n1)[nH]c1ccccc12	binding, competition with immobilised ligand	10 µM	100
COc1cc(C(=O)N2CCC(N3CCN(C)CC3)CC2)ccc1Nc1ncc2c(n1)N(C)c1ccccc1C(=O)N2C	binding, competition with immobilised ligand	10 µM	1.2
Cc1cnc(Nc2ccc(C(=O)N3CCC(N4CCCC4)CC3)cc2)nc1-c1cc2ccccc2s1	binding, competition with immobilised ligand	1 µM	2
Cc1c(NC(=O)c2cc(C(N)=O)nc3cc(F)ccc23)c(C(F)(F)F)nn1Cc1ccc(C(C)(C)C)cc1	cell-free assay, competition with immobilised ligand	1 µM	100
Nc1ncc2c(n1)-c1c([nH]c3ccc(C#CC4CC4)cc13)CCCC2	binding, competition with immobilised ligand	1 µM	80
C[C@H]1CCN(c2nccc(-c3cnn4ncccc34)n2)C1	binding	1 µM	91
O=C(NS(=O)(=O)c1ccc(NCC2CCOCC2)c([N+](=O)[O-])c1)c1ccc(N2CCN(Cc3ccc(C(F)(F)F)cc3-c3ccc(Cl)cc3)CC2)cc1Oc1cnc2[nH]ccc2c1	cell-free assay, competition with immobilised ligand	1 µM	96
CN(C)c1nccc(-c2cnc3ncccn23)n1	binding	1 µM	49
COc1cnc(Nc2cccc(S(N)(=O)=O)c2)nc1N1CCN(c2ccccc2)CC1	binding, competition with immobilised ligand	1 µM	85
CS(=O)(=O)NCC[C@H](NC(=O)c1cncc2c1cnn2-c1ccc(F)cc1)c1ccnc(S(C)(=O)=O)c1	cell-free assay, competition with immobilised ligand	1 µM	100
FC(F)(F)Oc1cccc(-c2cnc3ccc(-c4ccncc4)nn23)c1	cell-free assay, competition with immobilised ligand	5 µM	91
O=C(c1ccc(Nc2nccc(-c3cc4ccccc4s3)n2)cc1)N1CCC(N2CCCC2)CC1	binding, competition with immobilised ligand	1 µM	33
CN(C(=O)c1ccccc1)c1cc(N(C)c2ccc3c(c2)CCc2ccc(C(=O)NCCN4CCOCC4)cc2C3=O)ccc1F	cell-free assay, competition with immobilised ligand	1 µM	100
COc1ccnn2ncc(-c3ccnc(N(C)C)n3)c12	binding	1 µM	93
COCCOc1nc(-c2ccc(Cl)nc2)nc2c1CN(C(=O)c1ncn3ccccc13)CC2	cell-free assay, competition with immobilised ligand	0.1 µM	81
C[C@@H]1CN(c2ccc3ncc(-c4ccc5[nH]nc(C6CC6)c5c4)n3n2)C[C@H](C)O1	binding, competition with immobilised ligand	50 nM	87
N[C@H]1CCN(c2nccc(-c3cnn4ncccc34)n2)C1	binding	1 µM	97
O=C(NCC1CCOCC1)c1n[nH]cc1NC(=O)c1c(F)cccc1F	binding, competition with immobilised ligand	1 µM	87
CN(C)c1ncc(F)c(-c2cnn3ncccc23)n1	binding	1 µM	100
O=c1nc(-c2ccccn2)sc2ccccc12	cell-free assay, competition with immobilised ligand	1 µM	87
Cc1cnn2ncc(-c3ccnc(N(C)C)n3)c2c1	binding	1 µM	99
O=C(c1ccc(Nc2ncc(Cl)c(-c3cc4ccccc4s3)n2)cc1)N1CCC(N2CCCC2)CC1	binding, competition with immobilised ligand	1 µM	9.2
CSc1cccnc1N1CCN(Cc2nc3ccccc3[nH]2)CC1	cell-free assay, competition with immobilised ligand	1 µM	74
